Active and inactive are the calls of the source. No cut-off for these calls is given here.

The source of these data is ChEMBL document CHEMBL2177062, “Bile acid-based 1,2,4-trioxanes: synthesis and antimalarial assessment” (J Med Chem, 2012).

Data set [1] deals with Plasmodium yoelii nigeriensis. Kind of data set: Antimalarial activity in multidrug-resistant Plasmodium yoelii nigeriensis infected Swiss mouse assessed as suppression of parasitaemia at 96 mg/kg, po two devided dose daily for 4 days. Format: functional. The method, boiled down:
(§1)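 Swiss mice of either sex (20 2 g) inoculated ip with 1 × 10⁶ MDR P. yoelii nigeriensis parasites on day 0. Five mice per dose, given oral doses in groundnut oil from day 0 to 3, twice daily. Parasitaemia read from thin blood smears on day 4. Suppression = [(C − T)/C] × 100 versus untreated controls. 100% means no parasites seen in 50 oil-immersion fields.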

Data set [2] has as its system Plasmodium yoelii nigeriensis. Kind of data set: Antimalarial activity in multidrug-resistant Plasmodium yoelii nigeriensis infected Swiss mouse assessed as suppression of parasitaemia at 48 mg/kg, po two devided dose daily for 4 days. Format: functional. A digest of the protocol:
as §1

Data set [3] deals with Plasmodium yoelii nigeriensis. As to the kind of experiment: Antimalarial activity in multidrug-resistant Plasmodium yoelii nigeriensis infected Swiss mouse assessed as suppression of parasitaemia at 24 mg/kg, po two devided dose daily for 4 days. Format: functional. The method, boiled down:
as §1

Data set [4] in a line: Lipophilicity, log P of the compound. Format: physicochemical. The note with it: octanol/water. A digest of the protocol:
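log P calculated in silico, not measured experimentally.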

For data set [5], the system named is Plasmodium yoelii nigeriensis. As to the kind of experiment: Antimalarial activity in multidrug-resistant Plasmodium yoelii nigeriensis infected Swiss mouse assessed as suppression of parasitaemia at 12 mg/kg, po two devided dose daily for 4 days. It is filed as functional. A digest of the protocol: as §1
Data set [6] concerns Plasmodium yoelii nigeriensis. Kind of data set: Antimalarial activity in multidrug-resistant Plasmodium yoelii nigeriensis infected Swiss mouse assessed as disease cure at 24 mg/kg, po two devided dose daily for 4 days by 28 day survival assay. It is filed as functional. A digest of the protocol: (§2)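 Swiss mice of either sex (20 2 g) inoculated ip with 1 × 10⁶ MDR P. yoelii nigeriensis (chloroquine-, mefloquine-, halofantrine-resistant) parasites on day 0. Five mice per dose. Oral dosing in groundnut oil (0.1 mL per dose) from day 0 to 3, as two divided doses daily. Thin blood smears on day 4, then twice weekly to day 28. Mice without patent infection by day 28 scored cured; % protection = fraction of mice cured. β-arteether as positive control.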

Data set [7] has as its system Plasmodium yoelii nigeriensis. As to the kind of experiment: Antimalarial activity in multidrug-resistant Plasmodium yoelii nigeriensis infected Swiss mouse assessed as disease cure at 96 mg/kg, po two devided dose daily for 4 days by 28 day survival assay. It is filed as functional. The method, boiled down:
as §2

Data set [8] concerns Plasmodium yoelii nigeriensis. As to the kind of experiment: Antimalarial activity in multidrug-resistant Plasmodium yoelii nigeriensis infected Swiss mouse assessed as disease cure at 12 mg/kg, po two devided dose daily for 4 days by 28 day survival assay. Format: functional, organism-based. Also noted: dose 12 mg/kg. The method, boiled down:
as §2

Data set [9] relates to Plasmodium yoelii nigeriensis. Kind of data set: Antimalarial activity in multidrug-resistant Plasmodium yoelii nigeriensis infected Swiss mouse assessed as disease cure at 48 mg/kg, po two devided dose daily for 4 days by 28 day survival assay. It is filed as functional, organism-based. Set-up: dose 48 mg/kg. The method, boiled down: as §2

On to `C=C(c1ccc(Br)cc1)[C@@H]1CO[C@@]2(CC[C@@]3(C)[C@H](CC[C@@H]4[C@@H]3CC[C@]3(C)[C@@H](C(C)=O)CC[C@@H]43)C2)OO1` (relative stereo; form 1), for which the Activity in data set [1] (96 mg/kg), in data set [2] and in data set [3] was 100% in each case. For the same compound, the logP in data set [4] was determined as 8.03.

With `C=C(c1ccccc1)[C@@H]1CO[C@@]2(CC[C@@]3(C)[C@H](CC[C@@H]4[C@@H]3CC[C@]3(C)[C@@H](O)CC[C@@H]43)C2)OO1` (relative stereo; form 2) [listing 1 of 2 here], the Activity in data set [5] is 88.7%; in [1] (96 mg/kg), 100%; in data set [2], 100%; in [3], 100%. The compound also gave a logP in data set [4] of 6.44.

`C=C(c1ccc(F)cc1)[C@@H]1CO[C@@]2(CC[C@@]3(C)[C@H](CC[C@@H]4[C@@H]3CC[C@]3(C)[C@@H](O)CC[C@@H]43)C2)OO1` (relative stereo; form 2) [listing 1 of 2 here]: the Activity was determined as 95.48% in data set [5], 100% in [1], 100% in data set [2] and 100% in data set [3]. Also, the logP in data set [4] was found to be 6.66.

On to `C=C(c1ccc(Br)cc1)[C@@H]1CO[C@@]2(CC[C@@]3(C)[C@H](CC[C@@H]4[C@@H]3CC[C@]3(C)[C@@H](O)CC[C@@H]43)C2)OO1` (relative stereo; form 2) [listing 1 of 2 here], for which the Activity is given as 44.5% in data set [5], 100% in [1] (96 mg/kg), 100% in data set [2] and 100% in data set [3]. Moreover, in data set [4], the logP was 7.27.

With `C=C(c1ccccc1)[C@@H]1CO[C@@]2(CC[C@@]3(C)[C@H](CC[C@@H]4[C@@H]3CC[C@]3(C)[C@@H](C(C)=O)CC[C@@H]43)C2)OO1` (relative stereo; form 2), the Activity in data set [6] is on record as 60%; in data set [1] (96 mg/kg) it was 100%; in data set [2], 100%; in [3], 100%. This compound also had a logP in [4] of 7.2.

Turning to `C=C(c1ccc(F)cc1)[C@@H]1CO[C@@]2(CC[C@@]3(C)[C@H](CC[C@@H]4[C@@H]3CC[C@]3(C)[C@@H](C(C)=O)CC[C@@H]43)C2)OO1` (relative stereo; form 2), the Activity in [6] came out at 60%; in [1], 100%; in data set [2] (48 mg/kg), 100%; in data set [3] it was 100%. In data set [4], this compound had a logP of 7.36.

As to `C=C(c1ccc(Cl)cc1)[C@@H]1CO[C@@]2(CC[C@@]3(C)[C@H](CC[C@@H]4[C@@H]3CC[C@]3(C)[C@@H](C(C)=O)CC[C@@H]43)C2)OO1` (relative stereo; form 2), the Activity was 60% in data set [6], 100% in data set [1] (96 mg/kg), 100% in [2] and 100% in data set [3]. Moreover, the logP in [4] is 7.76.

As to `C=C(c1ccc(Br)cc1)[C@@H]1CO[C@@]2(CC[C@@]3(C)[C@H](CC[C@@H]4[C@@H]3CC[C@]3(C)[C@@H](O)CC[C@@H]43)C2)OO1` (relative stereo; form 2) [listing 2 of 2 here], the result in data set [6], in data set [7] and in [9] was Active. For the same compound, the outcome in data set [8] was inactive.

`C=C(c1ccc(F)cc1)[C@@H]1CO[C@@]2(CC[C@@]3(C)[C@H](CC[C@@H]4[C@@H]3CC[C@]3(C)[C@@H](O)CC[C@@H]43)C2)OO1` (relative stereo; form 2) [listing 2 of 2 here]: the outcome in data set [6], in data set [7] and in data set [9] was Active. For the same compound, in [8], the result was inactive.

With `C=C(c1ccccc1)[C@@H]1CO[C@@]2(CC[C@@]3(C)[C@H](CC[C@@H]4[C@@H]3CC[C@]3(C)[C@@H](O)CC[C@@H]43)C2)OO1` (relative stereo; form 2) [listing 2 of 2 here], the result in [6], in [7] and in data set [9] was Active. Also, in data set [8], the outcome was inactive.
